Like-named read-outs stand apart in the source and are kept apart here.
Key:
[1] = system: gastric H+/K+ adenosine triphosphatase (ATPase); conditions: porcine gastric vessels, cited from earlier work
intragastric pH = conditions: cited from earlier work
CYP1A2 = conditions: cited from earlier work
[2] = cited from earlier work
[3] = cited from earlier work; remark: listed apart in the source
STS = type: in vivo, human; conditions: for median PFS: pazopanib 800 mg fasted cohort
Procedure, shortened: (§1)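 PFS was defined as time on treatment until progression or death and analysed per tumour type, with GAS vs no GAS groups (PPI/H2A use on the days before first Cmin). Median PFS came from Kaplan-Meier with log rank test, and hazard ratios from univariate Cox regression; P<.05 was significant. Patients with GI abnormalities or on strong CYP3A4 inducers/inhibitors were excluded.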

[4] = first steady-state pazopanib trough concentration; type: in vivo, human
Procedure, shortened: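 Observational study. Patients took the study drug 800 mg OD fasted or 600 mg OD with food and were advised to take a PPI/H2A 1 hour later; antacid users were counted as non-GAS. Only the first steady-state (>7 consecutive days) plasma trough was used, measured by validated HPLC-MS/MS.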

advanced RCC = type: in vivo, human; conditions: univariate Cox regression
Procedure, shortened: as §1

SMILES | time to fully inhibit the H+, K+ ATPase [1] | duration of pH elevation >4 (intragastric pH; omeprazole 20 mg) | effect on CYP1A2 (CYP1A2) | inhibition of H+, K+ ATPase ([1]; at 45 minutes) | duration of pH elevation >4 (intragastric pH; pantoprazole 40 mg) | solubility in aqueous solutions ([2]; above pH 4) | solubility in aqueous solutions ([2]; pH 1) | increase of exposure on intake with a high caloric meal [3] | oral bioavailability [3] | decrease of mean pazopanib Cmin levels ([3]; esomeprazole administered 12 hours after fasted intake of pazopanib) | median PFS (STS; with GAS) | median PFS (STS; without GAS) | hazard ratio for progression or death, with vs without GAS (STS; univariate Cox regression) | percentage of patients with Cmin below the target threshold of 20.5 mg/L ([4]; pazopanib 600 mg taken with food, with GAS) | percentage of patients with Cmin below the target threshold of 20.5 mg/L ([4]; pazopanib 600 mg taken with food, without GAS) | percentage of patients with Cmin below the target threshold of 20.5 mg/L ([4]; pazopanib 800 mg taken fasted, with GAS) | percentage of patients with Cmin below the target threshold of 20.5 mg/L ([4]; pazopanib 800 mg taken fasted, without GAS) | hazard ratio for PFS, with vs without GAS (advanced RCC)
COc1ccc2[nH]c([S+]([O-])Cc3ncc(C)c(OC)c3C)nc2c1 (stereo not shown) [omeprazole] | 30 min | 49.16 % of the day | dose‐dependent inducer of CYP1A2 | – | – | – | – | – | – | – | – | – | – | – | – | – | – | –
COc1ccnc(C[S+]([O-])c2nc3ccc(OC(F)F)cc3[nH]2)c1OC (stereo not shown) [pantoprazole] | – | – | does not affect CYP1A2 | 50% | 41.94 % of the day | – | – | – | – | – | – | – | – | – | – | – | – | –
Cc1ccc(Nc2nccc(N(C)c3ccc4c(C)n(C)nc4c3)n2)cc1S(N)(=O)=O [pazopanib] | – | – | – | – | – | practically insoluble | slightly soluble | ~ 2 fold | approximately 21% | 36% | 17 weeks | 32 weeks | 3.89 | 26.9% | 14% | 33.3% | 19.5% | 1.13

Source: PMC8048885 (International Journal of Cancer, 2021)
